Screens (PubChem)
An excerpt weighted towards active compounds, which were near 3.7% of everything screened.
TAAR1 ag – human TAAR1 agonism; Q96RJ0; CHO RD-HGA16 TAAR1, Fluo-8 calcium fluorescence; vehicle wells 0%, saturating PEA agonist 100%; activation, % at 3 µM; hit rate 0.99% among 360,000;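 active = activation above the mean activation of all test compounds in the run plus 3 SD, cut at about 38% in these data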
Target sequence (Q96RJ0 whole entry, looked up): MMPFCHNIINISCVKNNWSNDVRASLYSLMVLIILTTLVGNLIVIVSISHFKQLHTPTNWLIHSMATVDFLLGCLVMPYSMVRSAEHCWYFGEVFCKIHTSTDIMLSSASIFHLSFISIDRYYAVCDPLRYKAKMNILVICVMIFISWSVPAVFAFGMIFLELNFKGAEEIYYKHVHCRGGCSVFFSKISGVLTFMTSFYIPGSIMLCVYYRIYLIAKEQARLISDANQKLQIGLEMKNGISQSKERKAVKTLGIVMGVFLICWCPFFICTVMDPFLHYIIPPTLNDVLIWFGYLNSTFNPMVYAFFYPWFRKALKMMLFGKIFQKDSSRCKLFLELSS
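Test system: RD-HGA16 (CHO) cells co-expressing Gα16 and hTAAR1 / Benchmarks: DMSO vehicle as 0%, PEA at EC100 as 100% / Repeats: no replicates (n 1) / Measure: % activation from peak over basal fluorescence ratio, DMSO-to-PEA scaled / Timing: 17-24 h plating, Fluo-8 75 min 37 °C, 30 min RT / Technique: kinetic Fluo-8 calcium fluorescence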
TAAR1 antagonist – human TAAR1 antagonism | Q96RJ0 | CHO RD-HGA16 TAAR1, Fluo-8 calcium fluorescence, antagonist | inhibition, % at 3 µM | hit rate 1.5% among 360,000;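 active = inhibition above a per-plate cutoff, the mean inhibition of test compounds on that plate plus 3 SD, cut at about 49% in these data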;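 note: 0% = DMSO plus EC80 beta-PEA response and 100% = DMSO alone without agonist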
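System: RD-HGA16 CHO cells with stable hTAAR1 and Gα16 | Probe or stimulus: EC80 β-phenethylamine stimulus | Dosing: 3 µM, single point | Times: Dye loading 75 min at 37 °C, then 30 min room temperature | Measured by: Fluo-8 calcium-sensitive fluorescence | Read-out basis: % inhibition of agonist calcium response | Replicates: n of 1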
HCV core dimer – HCV core protein dimerization inhibition | TR-FRET GST/Flag-core106 dimerization, 1536-well | inhibition, % at 5 µM | hit rate 0.33% among 300,000 | AID 1899;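 active = inhibition above the mean of all tested compounds plus 3 SD, set per screening campaign, cut at about 45% in these data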
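Assay system: GST-tagged and Flag-tagged HCV core protein residues 1-106 / Times: compound-protein-antibody incubation 4 h at 22.5 °C / Signal: time-resolved FRET, ex 340 nm, em 617 and 671 nm / Evaluation: % inhibition based on acceptor/donor emission ratio / Benchmarks: wells lacking GST-core106 and wells with excess unlabelled core106 / Repeats: singlicate, one well per compound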
HCV NS3 hel inh – HCV NS3 helicase inhibition; NS3 helicase DNA unwinding, Cy5 molecular beacon fluorescence; inhibition, % at 10.9 µM; hit rate 0.56% among 290,000; AID 1800;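 active = inhibition above the mean of all tested compounds plus 3 SD, set per campaign, cut at about 35% in these data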;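 note: 0% = DMSO wells and 100% = thioflavine S control wells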
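test system = hepatitis C virus NS3 helicase domain fragment enzyme | reagent = annealed dual-labelled DNA beacon duplex, ATP-started | times = 1 h at 25 °C | detection = Cy5 fluorescence, 0 and 60 min reads | read-out basis = percent inhibition from t60/t0 fluorescence ratio | control set = DMSO and thioflavine S | replication = one well per compound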
rCAG binder – binds r(CAG) RNA repeats; hit rate 1.3% among 370,000; AID 651821; r(CAG) RNA repeat, TO-PRO-1 dye displacement fluorescence; inhibition, % at 3 µM;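 active = inhibition above the plate cutoff, the mean of all test compounds on that plate plus 3 SD, cut at about 35% in these data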;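 note: 0% = DMSO alone and 100% = 100 µM mitoxantrone as full dye displacement; higher means more dye released from RNA so lower well fluorescence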
* marks the source's active call; other numbers are inactive results; · = no result shown; ! = not active in a repeat.

SMILES | TAAR1 ag | TAAR1 antagonist | HCV core dimer | HCV NS3 hel inh | rCAG binder
C/C(=N\NC(=O)c1ccc(N/N=C(\C)c2ccc(O)cc2)cc1)c1ccc(O)cc1 | 4 | 56* | -8 | -1 | 15
CCn1nc(NS(=O)(=O)c2cccc3nonc23)c2cc3ccc(C)cc3nc21 | · | · | -16 | 0 | ·
COc1cccc(CO[C@H]2C=C[C@@H](c3ccccc3)O[C@@H]2COC(C)=O)c1 | · | · | · | · | 3
CNS(=O)(=O)c1cccc(C(=O)OCC(=O)NC(C)CCc2ccccc2)c1 (stereo not drawn) | 0 | -2 | -1 | 3 | -1
COC(=O)[C@]12C[C@H](CC(=O)NCc3cccc4ccccc34)C(=O)N(Cc3cccc4ccccc34)C1=C[C@H](C(C)C)O[C@@H]2C1CC1 | · | · | · | · | 8
O=C(Nc1ccc(-c2noc(-c3cccs3)n2)cc1)c1cccnc1 | 17 | 56* | -2 | 14 | 14
Cc1cccc(CCNC(=O)c2ccc3c(c2)ncn3C2CCCCC2)c1 | · | · | · | · | 0
COc1ccc(-n2nc(C(=O)NCC(=O)Nc3cc(OC)ccc3OC)c3ccccc3c2=O)cc1 | 13 | 48 | 14 | -18 | 17
CC(COc1ccc(S(C)(=O)=O)cc1)CN1CCC(C(O)(c2ccccc2)c2ccccc2)CC1 (stereo not drawn) | · | · | · | · | 1
COc1ccccc1N1CCN(c2ccc3c(c2)S(=O)(=O)c2cccc(C(=O)NCc4cccc(F)c4)c2C3=O)CC1 | 11 | 53* | · | · | 8
N#Cc1ccsc1NC(=O)COc1ccc(-c2nnco2)cc1 | 2 | 12 | 96* | 4 | 15
CCOc1ccc(-c2c(C(=O)N/N=C/c3ccncc3)nnn2-c2nonc2N)cc1 | 13 | -29 | -4 | -4 | 1
Cc1ccc(S(=O)(=O)Nc2ccccc2C=NNC(=O)c2ccncc2)cc1 | 3 | -20 | · | · | 7
O=C(Nc1ccc(F)cc1)Nc1ccc(S(=O)(=O)N2CCCC2)cc1 | 48* | 51* | · | · | 8
Cc1c(C(c2cccc([N+](=O)[O-])c2O)c2c(C)n(C)n(-c3ccccc3)c2=O)c(=O)n(-c2ccccc2)n1C | 2 | -11 | -6 | 13 | 4
CCOC(=O)C(C)(C)CC#CCN(CC#Cc1ccccc1)S(=O)(=O)c1ccc(C)cc1 | 1 | 29 | · | · | 9
COc1cccc2sc(N(CCCN(C)C)C(=O)c3ccc(S(=O)(=O)N4CCCc5ccccc54)cc3)nc12 | 40* | 23 | -11 | -48 | -2
COc1ccc(/C(C)=N/NC(=O)c2ccncc2)cc1 | -1 | -6 | 3 | 5 | 3
CCCC[C@H](C(=O)N(C)c1cccc(OC)c1)[C@@H](O)c1ccc2ccccc2c1 | · | · | · | · | 2
Cc1cc2nc(-c3cccc(Cl)c3)c(Cc3cccc(Cl)c3)n2c(C)c1Br | -2 | 6 | · | · | 35*
N#Cc1cc([N+](=O)[O-])ccc1Oc1cccc(/C=N/NC(=O)c2cccc(Cl)c2)c1 | · | · | 50* | -9 | ·
O=C(N/N=C/c1cccc(Oc2ccccc2)c1)c1cccc(Br)c1 | 2 | 57* | 14 | -5 | 7
C[C@H](O)[C@@H]1CN2CCc3c([nH]c4cccc(-c5ccccc5)c34)[C@@H]2C[C@@H]1N(C)CC1CCCCC1 | · | · | · | · | 6
COc1ccc(CCn2c(C)ccc2C)cc1OC | · | · | 47* | 10 | ·
c1ccc2c(CCNc3ncnc4nc[nH]c34)c[nH]c2c1 | 10 | 59* | 0 | 5 | 0
SMILES | TAAR1 ag | TAAR1 antagonist | HCV core dimer | HCV NS3 hel inh | rCAG binder
CCCCCc1c(-c2ccc(OC)cc2)ncn1CCc1ccccc1OC | 14 | 61* | · | · | -1
Cc1c(C(=O)Nc2ccccc2)sc2nc(-c3ccccc3)cn12 | 23 | 51* | -8 | -12 | 9
C[C@H](NC(=O)c1nc[nH]c1C(=O)NCCCCCNC(=O)OC(C)(C)C)C(=O)OCc1ccccc1 | 14 | 76* | -7 | 0 | -12
CN1c2ccccc2C(O)=C(C(=S)Nc2ccc(Cl)cc2)S1(=O)=O | 7 | -10 | 15 | 29 | 68*
CCOC(=O)CC[C@@H]1CC[C@]2(CCCN(C(=O)C(C)(C)C)C2)O1 | · | · | · | · | -1
O=C(Nc1ccc(Cc2ccncc2)cc1)c1ccc(S(=O)(=O)N2CCCC2)cc1 | 22 | 57* | · | 1 | -7
COc1cccc(C(=O)N[C@@H](Cc2cccnc2)C(=O)N2CCC[C@H]2C(=O)NC2CCCC2)c1 | 0 | 0 | · | · | 0
Cc1ccc(S(=O)(=O)N(C)C)cc1NC(=O)c1cc(-c2ccco2)nc2ccccc12 | · | · | 15 | 17 | ·
O=C1N2CCc3ccccc3C2CS(=O)(=O)N1Cc1ccc(F)cc1 (stereo not drawn) | · | · | · | · | 0
CCCN1C(=O)/C(=C/c2ccc(N3CCCC3)c(C)c2)NC1=S | 129* | 99* | -4 | 22 | -8
COC(=O)[C@]12C[C@H](CC(=O)NCCCCc3ccccc3)C(=O)N(Cc3ccc(Cl)cc3Cl)C1=C[C@H](C1CCCC1)O[C@@H]2C | · | · | · | · | 11
COc1ccc(-c2cc(-c3ccco3)[nH]c(=O)c2C#N)cc1 | -1 | 9 | 8 | 31 | 15
Brc1ccc(-c2nn3c(-c4ccccc4)nnc3s2)o1 | · | · | · | · | 8
Cc1ccc(NC(=O)COC(=O)c2ccc([N+](=O)[O-])s2)c(C)c1 | 39* | -6 | 6 | -4 | -5
COc1ccc2[nH]c3c(=O)n(CCCC(=O)NC4CCC(C)CC4)c(=S)[nH]c3c2c1 (stereo not drawn) | 1 | 0 | 11 | 9 | 4
CC(Oc1ccccc1)C(=O)Nc1ccc(C(N)=O)cc1 (stereo not drawn) | 12 | 2 | -3 | 0 | 2
CCOC(=O)CC[C@@]1(C(=O)OCC)C[C@@H](CC(=O)NCCc2ccccc2OC)C(=O)N2CCCC=C21 | · | · | · | · | 1
CC1CCC2(CC1)CCN(CCCOC(=O)Nc1ccc3c(c1)OCO3)C2=O (stereo not drawn) | · | · | · | · | -2
COc1cc(NC(=O)c2csc(N)n2)cc(C(=O)Nc2cccc(C(F)(F)F)c2)c1 | 5 | 53*! | -10 | · | 15
O=C(Nc1ccc(Cl)cc1)OC[C@@H]1CSCCS(=O)(=O)N1 | 10 | 22 | · | · | 1
CCN(CC(=O)Nc1ccc(OC)cc1)C(=O)Cc1cccs1 | 3 | -11 | 52* | · | 16
CN(c1ccccc1)S(=O)(=O)c1cccc(NC(=O)c2ccc3ncsc3c2)c1 | 9 | 60* | 4 | -21 | 8
CN(CC(=O)Nc1cccc(F)c1)C(=O)c1cc(-c2ccco2)nc2ccccc12 | 11 | 44 | 59* | · | 30
CC(C)c1ccc2c(c1)CC[C@H]1[C@](C)(CN)CCC[C@]21C | 38*! | -2 | · | · | 10
CCN1C(=O)/C(=C\C=C\c2ccccc2[N+](=O)[O-])SC1=S | 5 | 2 | · | 2 | 3
COc1ccc(C(=O)N/N=C(\C)c2ccc3c(c2)C2C=CCC2C(c2ccccc2)N3)cc1 (stereo not drawn) | · | · | 67* | 14 | ·
